Source: PMC5621377 (Clinical cancer research : an official journal of the …, 2016)
Entries after “also recorded” stand apart in the source; their conditions may differ.

What was measured:
[1] = test system: patients with Rb+ advanced solid tumors or lymphomas; assay: Phase I dose escalation: DLT and MTD/RDE determination; assay type: in vivo
[2] = Pharmacokinetics, plasma LC-MS/MS, non-compartmental analysis; assay type: in vivo, human
Summary of the method: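 Oral daily dosing at 50–1,200 mg/day. On Cycle 1 Days 1 and 18/21, blood was drawn pre-dose and at 0.5, 1, 2, 4, 6, 8 and 24 h, with further trough days. Parent drug and a metabolite in plasma were measured by validated LC-MS/MS (LLOQ 1.0 ng/mL). Non-compartmental analysis was used. Dose proportionality was fitted as ln(Cmax or AUC0–24) = α + β ln(dose). T1/2,acc came from the accumulation ratio; steady state was judged from troughs.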

[3] = test system: Ki67 and phosphorylated Rb [pRb]; assay: Pharmacodynamic biomarkers by immunohistochemistry in skin and tumor biopsies; assay type: in vivo, human
[4] = test system: Rb+ advanced solid tumors or lymphomas; assay: Clinical activity, radiographic response; assay type: in vivo, human
Summary of the method: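 Oral test compound given daily on a 3-weeks-on/1-week-off schedule (50–1,200 mg/day) or a continuous 28-day schedule (600 mg/day). Response was assessed by CT or MRI per RECIST 1.0 for solid tumors or IWG criteria for lymphomas. Scans were done at the end of every second cycle for six cycles, then every third cycle, and at end of treatment. Patients receiving at least one dose were included; analyses were descriptive.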

neuroblastoma cell lines = details: in vitro, dose-dependent; cited from earlier work
[5] = ref unpublished data; cited from earlier work

CN(C)C(=O)c1cc2cnc(Nc3ccc(N4CCNCC4)cn3)nc2n1C1CCCC1 [ribociclib]
maximum tolerated dose (MTD) ([1]; 3-weeks-on/1-week-off schedule): 900 mg/day | recommended dose for expansion (RDE) ([1]; human, in vivo, 28 days): 600 mg/day | number of dose-limiting toxicities during Cycle 1 ([1]; in vivo): Nine | mean effective half-life based on accumulation ratio (T1/2, acc) ([2]; at the RDE (600 mg/day 3-weeks-on/1-week-off), oral): 32.6 h | dose proportionality of Cmax and AUC ([2]; dose range 50–1,200 mg/day): slightly higher than dose proportional; also recorded: slightly more than proportional to dose | Tmax ([2]; human, plasma, po): 1 to 5 h | steady state reached by ([2]; trough concentrations after repeated daily dosing): ~8 days | post-treatment changes in pRb in tumor samples ([3]; 16 paired tumor biopsies): not significant or consistent | change of Ki67 in tumor biopsies ([3]; 19 paired tumor biopsies, baseline to Day 15 of Cycle 1 or 2): reductions of Ki67 from baseline were observed at higher ribociclib doses | change of pRb in skin samples ([3]; 46 paired skin biopsies): Mean decreases of pRb in skin samples were observed at all dose levels | change of Ki67 in skin biopsies ([3]; 48 paired skin biopsies, baseline to Day 15 of Cycle 2): post-treatment reductions of Ki67 were observed across all dose levels | patients with best response of stable disease ([4]; 132 patients): 43 | stable disease as best overall response by RECIST, patients ([4]; 132 patients): 41 | stable disease as best overall response per IWG, patients ([4]; 132 patients): two | partial response rate ([4]; 132 patients, RECIST): 2.3% | stable disease as best overall response, rate ([4]; RECIST plus IWG, 132 patients): 32.6% | time on therapy ([4]; one patient with teratoma, 400 mg/day 3-weeks-on/1-week-off): 100 weeks | time on therapy ([4]; patient with liposarcoma, 600 mg/day continuous, past cut-off date): 102 weeks | concentration with marked accumulation of cells in G0/G1 phase (neuroblastoma cell lines): above 100 nmol/L | nonclinical toxicity finding, bone marrow [5]: hypocellularity | nonclinical toxicity finding, cardiac [5]: prolongation of the average QTc | nonclinical toxicity finding, lymphoid system [5]: lymphoid depletion | nonclinical toxicity finding, testes [5]: atrophy
